Assays:
[1] = Plasma concentration in BALB/c mouse at 4 to 5 mg/kg administered as inhalable bolus dose by HPLC; format: ADME, organism-based; design: dose 4-5 mg/kg; details: inhaled or intranasal
Procedure, shortened: (§1)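 BALB/c mice (25–30 g, either sex, groups of 4) given 100 μg drug by dry-powder inhalation of spray-dried polylactide microparticles (~10 mg charged, fluidized by 30 actuations over 30 s, nose-only). Noncompartmental extravascular-bolus fit; mean ± SD.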

[2] = Cmax in 10^6 mouse alveolar macrophages at 4 to 5 mg/kg, iv measured after 4 hrs by HPLC; format: ADME, organism-based, BALB/c, Macrophage; design: dose 4-5 mg/kg, route intravenous; details: in vivo
Procedure, shortened: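 After a 100 μg i.v. caudal-vein dose, four mice per time point underwent bronchoalveolar lavage with chilled saline plus 0.5 mM EDTA. Macrophages in the lavage were counted by hemocytometer and lysed, and drug was quantified by HPLC-UV per 10⁶ cells.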

[3] = test system: Mus musculus; experiment: Volume of distribution in BALB/c mouse at 4 to 5 mg/kg administered as inhalable bolus dose by HPLC; format: ADME, organism-based; design: dose 4-5 mg/kg; details: in vivo, inhaled_or_intranasal; procedure, shortened: as §1
[4] = test system: Serum; experiment: AUC (OBS) in BALB/c mouse serum at 4 to 5 mg/kg, iv administered as single bolus dose by HPLC; format: ADME, organism-based; design: dose 4-5 mg/kg, route intravenous; details: in vivo
[5] = test system: Serum; experiment: AUC (OBS) in BALB/c mouse serum at 4 to 5 mg/kg administered as inhalable bolus dose by HPLC; format: ADME, organism-based; design: dose 4-5 mg/kg; details: in vivo, inhaled_or_intranasal; procedure, shortened: as §1
[6] = Clearance in BALB/c mouse at 4 to 5 mg/kg, iv administered as single bolus dose by HPLC; format: ADME, organism-based; design: dose 4-5 mg/kg, route intravenous; details: in vivo
[7] = Plasma concentration in BALB/c mouse at 4 to 5 mg/kg, iv administered as single bolus dose by HPLC; format: ADME, organism-based; design: dose 4-5 mg/kg, route intravenous
[8] = Cmax in 10^6 mouse alveolar macrophages at 4 to 5 mg/kg administered as inhalable dose measured 6 hrs postinhalation by HPLC; format: ADME, organism-based, Macrophage; design: dose 4-5 mg/kg; details: in vivo, inhaled_or_intranasal
Procedure, shortened: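 Mice inhaled 100 μg drug as dry-powder microparticles. Four animals per time point were anesthetized, and lungs were lavaged with chilled saline containing 0.5 mM EDTA. Recovered alveolar macrophages were counted by hemocytometer and extracted. Drug was measured by HPLC-UV and expressed per 10⁶ cells.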

[9] = test system: Mus musculus; experiment: Volume of distribution in BALB/c mouse at 4 to 5 mg/kg, iv administered as single bolus dose by HPLC; format: ADME, organism-based; design: dose 4-5 mg/kg, route intravenous; details: in vivo
[10] = Elimination rate constant in human THP1 cells at 3 ug/ml after 10 mins by HPLC; format: ADME, cell-based; details: THP-1 cells
[11] = test system: Mus musculus; experiment: (§2) Clearance in BALB/c mouse at 4 to 5 mg/kg administered as inhalable bolus dose by HPLC; format: ADME, organism-based; design: dose 4-5 mg/kg; details: in vivo, inhaled_or_intranasal; procedure, shortened: as §1
[12] = Elimination rate constant in human THP1 cells at 3 ug/ml administered as microparticles after 10 mins by HPLC; format: ADME, cell-based; details: THP-1 cells
Procedure, shortened: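 THP-1 cells (10⁶/well) were differentiated with PMA for 14 h, washed, and rested 10 h. Microparticles (12 μg/ml, drug-equivalent 3 μg/ml) were added for 2 h, then washed out. Duplicate wells were lysed by freeze-thaw at serial times and analyzed by HPLC. A one-compartment model with no lag and first-order elimination was fitted.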

[13] = Half life in BALB/c mouse serum at 4 to 5 mg/kg, iv administered as single bolus dose by HPLC; format: ADME, organism-based; design: dose 4-5 mg/kg, route intravenous
[14] = as §2; format: ADME, organism-based; design: dose 4-5 mg/kg; details: BALB/c, in vivo, inhaled or intranasal; procedure, shortened: as §1
[15] = Half life in BALB/c mouse serum at 4 to 5 mg/kg administered as inhalable bolus dose by HPLC; format: ADME, organism-based; design: dose 4-5 mg/kg; details: inhaled or intranasal; procedure, shortened: as §1

Row | Cmax [1] [ng/mL] | Cmax [2] [µg] | Vz [3] [mL] | AUC [4] [µg/mL/h] | AUC [5] [µg/mL/h] | clearance [6] [mL/min] | Cmax [7] [ng/mL] | Cmax [8] [µg] | Vz [9] [mL] | k el at 10 min, 3 ug/ml [10] [s⁻¹] | CL [11] [mL/h] | k el at 10 min, 3 ug/ml [12] [s⁻¹] | half-life [13] [h] | CL/F [14] [mL/min] | half-life [15] [h] | Compound
1 | 2370 | 0.29 | 1670 | 16.64 | 55.34 | 0.0738 | 3240 | 0.56 | 41.34 | 9.44e-06 | 63.9 | 0.000102 | – | – | – | NNC(=O)c1ccncc1 [ISONIAZID]
2 | 1590 | 0.32 | 2308.84 | 90.82 | 109.35 | 0.017 | 3470 | 1.65 | 29.52 | 1.39e-06 | – | 1.67e-05 | 20.2 | 0.195 | 119 | CO[C@H]1/C=C/O[C@@]2(C)Oc3c(C)c(O)c4c(c3C2=O)C2=NC3(CCN(CC(C)C)CC3)NC2=C(NC(=O)/C(C)=C\C=C\[C@H](C)[C@H](O)[C@@H](C)[C@@H](O)[C@@H](C)[C@H](OC(C)=O)[C@@H]1C)C4=O [RIFABUTIN]

— ChEMBL document CHEMBL1671615 (Antimicrob Agents Chemother, 2008)
